Consider 33 compounds from ChEMBL document CHEMBL1153925, “Synthesis, characterization and biological activity of ring-substituted 6-benzylamino-9-tetrahydropyran-2-yl and 9-tetrahydrofuran-2-ylpurine derivatives” (Bioorg Med Chem, 2009).

A word on the IC50: it is the concentration needed to halve the response being measured.

Bounds are passed on as bounds.

One assay deals with MCF7. The assay is described as follows: Cytotoxicity against human MCF7 cells after 72 hrs by Calcein AM assay. Type of assay: ADME, cell-based. As to conditions: MCF7, 72 h.
In a further assay the test system is Amaranthus. The assay is described as follows: Cytokinin activity in cotyledons assessed as dark induction of betacyanin synthesis at 100 uM relative to 6-benzylaminopurine. Type of assay: functional.
In another assay the test system is Triticum aestivum. The assay is described as follows: Cytokinin activity in wheat leaf assessed as stimulation of retention of chlorophyll in excised leaves at 0.1 mM relative to 6-benzylaminopurine. Type of assay: functional.
For assay [1], the system named is Nicotiana tabacum. The experiment in a line: Cytokinin activity in tobacco callus assessed as stimulation of callus growth at 1 uM relative to 6-benzylaminopurine. Type of assay: functional.
A further assay concerns K562. The experiment in a line: Cytotoxicity against human K562 cells after 72 hrs by Calcein AM assay. The assay is classed as ADME, cell-based. As to conditions: K562, 72 h.
For the next assay, the system named is BJ. The experiment in a line: Cytotoxicity against human BJ cells after 72 hrs by MTT assay. Type of assay: ADME, cell-based. (Formazan colour is commonly taken as a measure of viable cells.)
The subject of assay [2] is Nicotiana tabacum. The experiment in a line: Cytokinin activity in tobacco callus assessed as stimulation of callus growth at 10 uM relative to 6-benzylaminopurine. Type of assay: functional. An outline of the steps:
(§1)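 Compounds dissolved in DMSO, diluted with water to 5 × 10^-2 M stock, then diluted in medium to 10^-8 to 10^-4 M. Final DMSO ≤0.2%; solvent control 0.2% DMSO. Readout was cytokinin-dependent tobacco callus growth. Activity is expressed relative to 10^-6 M BAP (=100%) at each compound's optimal concentration. Five replicates per concentration; whole test run at least twice.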

Assay [3] concerns Nicotiana tabacum. The experiment in a line: Cytokinin activity in tobacco callus assessed as stimulation of callus growth at 100 uM relative to 6-benzylaminopurine. Type of assay: functional. The procedure, abridged:
as §1

`COc1ccc(CNc2ncnc3c2ncn3C2CCCO2)c(OC)c1` (stereo not given): the IC50 in the assay with MCF7, with K562 and in the assay on BJ was > 100 µM each time. In addition, the values for the Activity in the assay on Amaranthus, with Triticum aestivum and with Nicotiana tabacum [1] were 14%, 18% and 3%, respectively.

Regarding `COc1ccc(CNc2ncnc3c2ncn3C2CCCO2)cc1` (stereo not given), the IC50 in the assay with MCF7, in the assay on K562 and in the assay with BJ was > 100 µM each time. The Activity was 25% with Amaranthus, 16% with Triticum aestivum and 7% in the assay on Nicotiana tabacum [1].

In the case of `COc1ccc(CNc2ncnc3c2ncn3C2CCCCO2)cc1` (stereo not given), the IC50 with MCF7, in the assay on K562 and with BJ was > 100 µM throughout. The values for the Activity in the assay with Amaranthus and in the assay with Nicotiana tabacum [1] were 18% and 10%, respectively.

`COc1ccc(CNc2ncnc3c2ncn3C2CCCCO2)c(OC)c1` (stereo not given): the IC50 in the assay with MCF7, in the assay on K562 and with BJ was > 25 µM each time. For the same compound, the Activity is reported as 9% in the assay on Amaranthus and 25% in the assay on Triticum aestivum.

As for `Oc1ccc(CNc2ncnc3c2ncn3C2CCCO2)cc1` (stereo not given), the IC50 in the assay with MCF7, with K562 and in the assay with BJ was > 100 µM throughout. For the same compound, the Activity with Amaranthus turned out to be 10%; with Triticum aestivum, 8%; in the assay with Nicotiana tabacum [2] it was 19%.

As to `COc1ccccc1CNc1ncnc2c1ncn2C1CCCCO1` (stereo not given), the IC50 with MCF7 was > 100 µM; in the assay on K562 it was 97 µM; with BJ it was > 100 µM. In addition, the Activity amounted to 84% with Amaranthus, 104% with Triticum aestivum and 93% with Nicotiana tabacum [1].

For the compound `COc1cccc(CNc2ncnc3c2ncn3C2CCCCO2)c1O` (stereo not given), the IC50 in the assay on MCF7, in the assay with K562 and in the assay on BJ was > 100 µM in each case. Moreover, the Activity in the assay on Nicotiana tabacum [3] was 12%; in the assay with Amaranthus it was 18%.

On to `COc1cc(CNc2ncnc3c2ncn3C2CCCO2)ccc1O` (stereo not given), for which the IC50 in the assay on MCF7, in the assay on K562 and in the assay with BJ was > 100 µM each time. Besides, the figures for the Activity in the assay with Nicotiana tabacum [3], with Amaranthus and in the assay on Triticum aestivum were 13%, 17% and 4%, respectively.

With `COc1cccc(CNc2ncnc3c2ncn3C2CCCCO2)c1` (stereo not given), the IC50 with MCF7 is 97 µM; in the assay on K562 it was 61 µM; in the assay on BJ, > 100 µM. Moreover, the Activity with Amaranthus is 76%; in the assay with Triticum aestivum, 72%; in the assay on Nicotiana tabacum [1], 90%.

With `COc1ccc(CNc2ncnc3c2ncn3C2CCCCO2)c(OC)c1OC` (stereo not given), the IC50 with MCF7, with K562 and in the assay with BJ was > 37.5 µM in each case. Besides, the Activity with Amaranthus was 4%; in the assay with Triticum aestivum it was 7%.

`c1ccc(CNc2ncnc3c2ncn3C2CCCCO2)cc1` (stereo not given): the IC50 with MCF7, with K562 and in the assay on BJ was > 100 µM in each case. In addition, the Activity in the assay on Amaranthus was determined as 114%; in the assay on Triticum aestivum it was 104%; in the assay with Nicotiana tabacum [1] it was 102%.

Consider `COc1ccc(CNc2ncnc3c2ncn3C2CCCCO2)cc1OC` (stereo not given), for which the IC50 in the assay on MCF7, with K562 and in the assay on BJ was > 100 µM in each case. Besides, the Activity with Amaranthus and with Triticum aestivum was 8% each time.

`COc1ccccc1CNc1ncnc2c1ncn2C1CCCO1` (stereo not given): the IC50 in the assay on MCF7, with K562 and in the assay with BJ was > 100 µM throughout. Moreover, the Activity in the assay with Amaranthus is 107%; with Triticum aestivum, 72%; in the assay with Nicotiana tabacum [2] it was 91%.

As to `COc1cc(OC)c(OC)cc1CNc1ncnc2c1ncn2C1CCCO1` (stereo not given), the IC50 in the assay with MCF7, with K562 and in the assay with BJ was > 100 µM in each case. The Activity in the assay with Nicotiana tabacum [3] came out at 14%; in the assay on Amaranthus it was 14%; with Triticum aestivum it was 9%.

Take `COc1cccc(OC)c1CNc1ncnc2c1ncn2C1CCCCO1` (stereo not given): the IC50 in the assay on MCF7 is > 100 µM; in the assay on K562, 10.3 µM; in the assay with BJ, > 100 µM. In addition, the Activity in the assay with Nicotiana tabacum [3] was 57%; in the assay on Amaranthus, 13%; with Triticum aestivum, 14%.

For the compound `Oc1ccccc1CNc1ncnc2c1ncn2C1CCCCO1` (stereo not given), the IC50 in the assay on MCF7, in the assay on K562 and in the assay with BJ was > 100 µM throughout. For the same compound, the Activity in the assay with Amaranthus turned out to be 46%; in the assay on Triticum aestivum, 31%; in the assay on Nicotiana tabacum [2] it was 37%.

Consider `c1ccc(CNc2ncnc3c2ncn3C2CCCO2)cc1` (stereo not given), for which the IC50 with MCF7, in the assay on K562 and in the assay on BJ was > 100 µM each time. For the same compound, the Activity in the assay with Amaranthus is 109%; in the assay on Triticum aestivum, 107%; with Nicotiana tabacum [1] it was 95%.

With `COc1cc(CNc2ncnc3c2ncn3C2CCCCO2)cc(OC)c1OC` (stereo not given), the IC50 with MCF7, with K562 and with BJ was > 100 µM in each case. Also, the Activity in the assay with Nicotiana tabacum [3] was found to be 17%; with Amaranthus, 19%; in the assay with Triticum aestivum, 7%.

Consider `COc1cc(OC)c(CNc2ncnc3c2ncn3C2CCCCO2)c(OC)c1` (stereo not given), for which the IC50 in the assay with MCF7, with K562 and in the assay on BJ was > 50 µM in each case. Also, the Activity was found to be 2% with Nicotiana tabacum [3], 14% with Amaranthus and 3% in the assay with Triticum aestivum.

For `COc1cccc(CNc2ncnc3c2ncn3C2CCCO2)c1` (stereo not given), the IC50 in the assay with MCF7, in the assay with K562 and in the assay on BJ was > 100 µM each time. Further, the Activity came to 123% with Amaranthus, 82% with Triticum aestivum and 96% in the assay with Nicotiana tabacum [1].

For `Oc1cccc(CNc2ncnc3c2ncn3C2CCCCO2)c1O` (stereo not given), the IC50 was > 100 µM with MCF7, 92 µM in the assay on K562 and 63.3 µM with BJ. In addition, the results for the Activity in the assay on Nicotiana tabacum [3] and with Amaranthus were 3.2% and 8%, respectively.

For the compound `Oc1ccc(CNc2ncnc3c2ncn3C2CCCCO2)cc1` (stereo not given), the half-maximal inhibitory concentration (IC50) in the assay with MCF7, in the assay with K562 and in the assay with BJ was > 100 µM each time. Besides, the results for the Activity in the assay with Amaranthus, in the assay with Triticum aestivum and in the assay with Nicotiana tabacum [2] were 34%, 4% and 20%, respectively.

For the compound `Oc1cc(O)cc(CNc2ncnc3c2ncn3C2CCCCO2)c1` (stereo not given), the 50% inhibitory concentration (IC50) with MCF7, with K562 and with BJ was > 100 µM throughout. Also, the results for the Activity with Amaranthus, in the assay on Triticum aestivum and in the assay with Nicotiana tabacum [2] were 33%, 15% and 36%, respectively.

For the compound `COc1ccc(CNc2ncnc3c2ncn3C2CCCO2)c(OC)c1OC` (stereo not given), the IC50 in the assay with MCF7, in the assay with K562 and with BJ was > 100 µM throughout. For the same compound, the Activity with Nicotiana tabacum [3] is reported as 7%; in the assay with Amaranthus it was 15%; in the assay with Triticum aestivum, 9%.

With `Oc1ccccc1CNc1ncnc2c1ncn2C1CCCO1` (stereo not given), the IC50 with MCF7, with K562 and in the assay on BJ was > 100 µM in each case. The Activity in the assay with Nicotiana tabacum [3] was found to be 58%; in the assay on Amaranthus it was 41%; in the assay on Triticum aestivum it was 25%.

Turning to `COc1ccc(OC)c(CNc2ncnc3c2ncn3C2CCCCO2)c1` (stereo not given), the IC50 in the assay with MCF7 is 25.4 µM; in the assay on K562, 16.5 µM; with BJ, > 100 µM. The values for the Activity with Amaranthus, in the assay on Triticum aestivum and in the assay on Nicotiana tabacum [2] were 28%, 19% and 42%, respectively.

Turning to `COc1cc(CNc2ncnc3c2ncn3C2CCCCO2)ccc1O` (stereo not given), the IC50 in the assay with MCF7, in the assay with K562 and with BJ was > 100 µM throughout. In addition, the Activity was found to be 8.7% with Nicotiana tabacum [3], 26% with Amaranthus and 7% in the assay with Triticum aestivum.

With `COc1cc(OC)c(OC)cc1CNc1ncnc2c1ncn2C1CCCCO1` (stereo not given), the IC50 in the assay on MCF7, in the assay with K562 and in the assay with BJ was > 100 µM in each case. Moreover, the Activity was 11% in the assay on Nicotiana tabacum [3] and 3% with Amaranthus.

For `COc1cc(CNc2ncnc3c2ncn3C2CCCO2)cc(OC)c1` (stereo not given), the IC50 in the assay with MCF7, with K562 and in the assay with BJ was > 100 µM throughout. Also, the Activity came to 14% with Nicotiana tabacum [3], 18% in the assay with Amaranthus and 8% in the assay with Triticum aestivum.

As for `COc1ccc(OC)c(CNc2ncnc3c2ncn3C2CCCO2)c1` (stereo not given), the IC50 in the assay with MCF7, in the assay on K562 and with BJ was > 50 µM each time. For the same compound, the results for the Activity in the assay on Amaranthus, with Triticum aestivum and in the assay on Nicotiana tabacum [2] were 41%, 41% and 61%, respectively.

For the compound `COc1cc(CNc2ncnc3c2ncn3C2CCCO2)cc(OC)c1OC` (stereo not given), the IC50 with MCF7, in the assay on K562 and in the assay on BJ was > 100 µM in each case. For the same compound, the Activity with Nicotiana tabacum [3] turned out to be 4%; in the assay with Amaranthus, 17%; in the assay on Triticum aestivum it was 10%.

Consider `COc1cc(CNc2ncnc3c2ncn3C2CCCCO2)cc(OC)c1` (stereo not given), for which the IC50 with MCF7, in the assay on K562 and with BJ was > 100 µM in each case. In addition, the figures for the Activity in the assay on Amaranthus and with Triticum aestivum were 9% and 7%, respectively.

As for `COc1ccc(CNc2ncnc3c2ncn3C2CCCO2)cc1OC` (stereo not given), the IC50 in the assay with MCF7, in the assay with K562 and with BJ was > 100 µM throughout. Besides, the Activity in the assay on Amaranthus is 5%; with Triticum aestivum, 7%; in the assay on Nicotiana tabacum [1], 3%.
